Experimental findings from ChEMBL document CHEMBL1145995, “Tricyclic benzimidazoles as potent poly(ADP-ribose) polymerase-1 inhibitors” (J Med Chem, 2003) are described below.

Assay [1] has as its system LoVo. The assay can be described thus: Concentration that gives 50% growth inhibition in LoVo cells, activity expressed as GI50. The format is functional. The following applies: Homo sapiens.
Assay [2] deals with LoVo. The assay can be described thus: Potentiation of temozolomide in LoVo cells by 0.40 uM compound (TM). The format is functional, Homo sapiens.
For assay [3], the system named is A549. The assay can be described thus: Concentration that gives 50% growth inhibition (temozolomide alone/ (temozolomide + 0.4 uM of compound)) in A549 cells. It counts as functional, Homo sapiens. The gist of the method:
(§1)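 A549 cells exposed to temozolomide (TM) or topotecan (TP), each with or without 0.4 μM PARP inhibitor. […] PF50 = GI50 of cytotoxic agent alone ÷ GI50 with inhibitor. Values are the average of two independent experiments.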

Assay [4] concerns A549. Description: Concentration that gives 50% growth inhibition (topotecan alone/ (topotecan + 0.4 uM of compound)) in A549 cells. It counts as functional, Homo sapiens. The method in brief: as §1
Assay [5] concerns LoVo. The assay can be described thus: Potentiation of topotecan in LoVo cells, by 0.40 uM compound (TP). The format is functional, Homo sapiens.
The subject of assay [6] is A549. The assay can be described thus: Concentration that gives 50% growth inhibition in A549 cells, activity expressed as PF50 (TM). It counts as functional, Homo sapiens. The method in brief:
as §1

Assay [7] has as its target T1, Poly [ADP-ribose] polymerase 1 (Homo sapiens, UniProt P09874). The assay can be described thus: Inhibitory activity against human full length Poly (ADP-ribose) polymerase 1.
In assay [8] the test system is A549. The assay can be described thus: Enhancement factor of 200 uM temozolomide by 0.4 uM PARP inhibitor in A549 cells.
For assay [9], the target named is T1, Poly [ADP-ribose] polymerase 1. The assay can be described thus: Inhibitory activity against human full length Poly (ADP-ribose) polymerase 1 at 100 uM. The gist of the method:
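Human full-length PARP-1 enzyme assay. Tested at a single concentration of 100 μM, reported as percent inhibition instead of a Ki value.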

For assay [10], the system named is A549. The assay can be described thus: Percent ADP-ribose polymer formation in presence of MNNG (25 uM) at 0..03 uM compound concentration in A549 cells. The format is functional, Homo sapiens. The method in brief:
(§2)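 A549 cells treated with vehicle, with 25 μM MNNG, or with 25 μM MNNG plus inhibitor at 0.006–11 μM. ADP-ribose polymer quantified by HPLC and expressed as % of the polymer formed with 25 μM MNNG alone.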

The test system of assay [11] is A549. Description: Percent ADP-ribose polymer formation in presence of MNNG (25 uM) at 0..4 uM compound concentration in A549 cells. It counts as functional, Homo sapiens. The gist of the method: as §2
The subject of assay [12] is A549. The assay can be described thus: Effect on NAD+ depletion (% remaining versus vehicle control) in presence of MNNG (25 uM) at 0.15 uM compound concentration in A549 cells. The format is functional, Homo sapiens. The gist of the method:
(§3)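 A549 cells treated with vehicle, with 25 μM MNNG (subtoxic DNA alkylation), or with 25 μM MNNG plus inhibitor at 0.006–11 μM. Cellular NAD+ measured by an enzyme recycling method and expressed as % remaining relative to vehicle-treated cells without DNA damage.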

For assay [13], the system named is A549. The assay can be described thus: Effect on NAD+ depletion (% remaining versus vehicle control) in presence of MNNG (25 uM) at 0.4 uM compound concentration in A549 cells. The format is functional, Homo sapiens. The gist of the method:
as §3

The test system of assay [14] is A549. The assay can be described thus: Effect on NAD+ depletion (% remaining versus vehicle control) in presence of MNNG (25 uM) at 0.006 uM compound concentration in A549 cells. It counts as functional, Homo sapiens. The method in brief: as §3
Assay [15] concerns LoVo. Description: Potentiation of topotecan in LoVo cells by 0.40 uM compound (TP). It counts as functional, Homo sapiens.
Assay [16] has as its system A549. Description: Concentration that gives 50% growth inhibition in A549 cells, activity expressed as PF50 (TP) at 0.03 uM. It counts as functional, Homo sapiens. The method in brief: (§4)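 A549 cells given topotecan alone or together with the PARP inhibitor at the listed concentration. PF50 (TP) = GI50 of topotecan alone ÷ GI50 of topotecan with inhibitor.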
Assay [17] deals with A549. The assay can be described thus: Percent ADP-ribose polymer formation in presence of MNNG (25 uM) at 11 uM compound concentration in A549 cells. It counts as functional, Homo sapiens. The method in brief:
as §2

In assay [18] the test system is A549. Description: Effect on NAD+ depletion (% remaining versus vehicle control) in presence of MNNG (25 uM) at 11 uM compound concentration in A549 cells. It counts as functional, Homo sapiens. The method in brief:
as §3

Assay [19] has as its system A549. The assay can be described thus: Concentration that gives 50% growth inhibition in A549 cells, activity expressed as PF50 (TP) at 0.006 uM. It counts as functional, Homo sapiens. The gist of the method: as §4
Assay [20] concerns A549. Description: Percent ADP-ribose polymer formation in presence of MNNG (25 uM) at 0..15 uM compound concentration in A549 cells. The format is functional, Homo sapiens. The gist of the method: as §2
Assay [21] deals with A549. Description: Concentration that gives 50% growth inhibition in A549 cells, activity expressed as PF50 (TP) at 0.4 uM. The format is functional, Homo sapiens. The method in brief:
as §4

The subject of assay [22] is A549. The assay can be described thus: Concentration that gives 50% growth inhibition in A549 cells, activity expressed as PF50 (TP) at 0.15 uM. It counts as functional, Homo sapiens. The gist of the method:
as §4

For assay [23], the system named is A549. The assay can be described thus: Effect on NAD+ depletion (% remaining versus vehicle control) in presence of MNNG (25 uM) at 0.03 uM compound concentration in A549 cells. It counts as functional, Homo sapiens. The gist of the method: as §3
Assay [24] relates to A549. Description: Percent ADP-ribose polymer formation in presence of MNNG (25 uM) at 0..006 uM compound concentration in A549 cells. The format is functional, Homo sapiens. The method in brief:
as §2

Some results are limits rather than exact numbers.

T1 sequence (P09874 whole entry): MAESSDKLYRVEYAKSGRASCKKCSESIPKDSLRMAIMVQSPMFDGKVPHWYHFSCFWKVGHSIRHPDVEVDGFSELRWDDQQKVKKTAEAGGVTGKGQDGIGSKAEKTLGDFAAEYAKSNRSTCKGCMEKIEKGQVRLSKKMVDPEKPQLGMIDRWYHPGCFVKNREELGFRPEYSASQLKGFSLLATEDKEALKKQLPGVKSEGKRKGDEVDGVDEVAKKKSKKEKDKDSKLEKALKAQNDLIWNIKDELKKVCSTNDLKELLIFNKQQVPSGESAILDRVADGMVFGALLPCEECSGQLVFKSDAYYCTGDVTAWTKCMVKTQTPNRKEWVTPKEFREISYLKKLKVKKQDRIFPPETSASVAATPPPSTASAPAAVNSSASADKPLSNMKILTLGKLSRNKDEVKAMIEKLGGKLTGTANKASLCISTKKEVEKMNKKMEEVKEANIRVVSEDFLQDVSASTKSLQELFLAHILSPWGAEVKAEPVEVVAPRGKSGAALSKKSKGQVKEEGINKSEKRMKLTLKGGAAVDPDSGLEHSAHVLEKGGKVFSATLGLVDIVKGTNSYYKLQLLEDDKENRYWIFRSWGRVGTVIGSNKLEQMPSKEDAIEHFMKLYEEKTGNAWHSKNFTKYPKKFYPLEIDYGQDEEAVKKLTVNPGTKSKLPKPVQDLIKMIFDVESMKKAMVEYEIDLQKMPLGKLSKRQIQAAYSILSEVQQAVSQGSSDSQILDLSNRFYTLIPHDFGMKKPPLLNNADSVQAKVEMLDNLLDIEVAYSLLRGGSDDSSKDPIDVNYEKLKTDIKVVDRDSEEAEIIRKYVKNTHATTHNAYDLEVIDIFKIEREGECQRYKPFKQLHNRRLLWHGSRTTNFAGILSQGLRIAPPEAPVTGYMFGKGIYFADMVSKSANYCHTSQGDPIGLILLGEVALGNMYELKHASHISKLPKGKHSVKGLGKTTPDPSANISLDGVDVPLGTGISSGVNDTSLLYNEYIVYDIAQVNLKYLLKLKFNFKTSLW

The GI50 is the concentration at which growth is held to half of that of the control. Higher therefore signals less potent growth inhibition. In the assay with LoVo [1], `CN(C)Cc1cccc(-c2nc3cccc4c3n2CCNC4=O)c1` gave a GI50 above 50 µM. Besides, the PF50 was 2 in the assay with LoVo [2], 1.4 with A549 [3], 1.8 in the assay with A549 [4] and 1.5 in the assay on LoVo [5].

For the molecule `O=C1NCCn2c(-c3ccccc3Cl)nc3cccc1c32`, the PF50 in the assay with A549 [4] was determined as 1.3.

For the molecule `O=C1NCCn2c(-c3cccc(C(F)(F)F)c3)nc3cccc1c32`, the PF50 with A549 [4] stood at 1.7.

By Ki is commonly meant the equilibrium dissociation constant of an inhibitor or competing ligand from its target. Lower therefore signals tighter binding. With `Cc1nc2cccc3c2n1CCNC3=O`, the PF50 with A549 [6] turned out to be 1.1; in the assay on A549 [4], 1.2. This molecule also had a Ki in assay [7] of 0.045 µM.

As for `O=C1NCCn2c(-c3cccc4ccccc34)nc3cccc1c32`, the PF50 with A549 [4] amounted to 1.4.

In general, inhibition refers to the relative decrease from the control value, in per cent. As to `CN1CCn2c(-c3cccc4ccccc34)nc3cccc(c32)C1=O`, the EF200 in the assay with A549 [8] came out at 1.1. In assay [9], this molecule registered an inhibition of 40%.

`O=C1NCCn2c(-c3ccc(Cl)cc3)nc3cccc1c32` came in with a 50% growth inhibitory concentration (GI50) in the assay on LoVo [1] of 7.9 µM. In addition, the PF50 came out at 2.1 in the assay on LoVo [2], 1.5 with A549 [3], 2 in the assay on A549 [4] and 1.5 with LoVo [5].

As to `O=C1NCCn2c(-c3ccccc3)nc3cccc1c32`, the PF50 in the assay with A549 [4] came out at 1.5.

On to `O=C1NCCn2c(-c3ccc(CO)cc3)nc3cccc1c32`, for which, in the assay on A549 [8], the EF200 turned out to be 1.5.

`O=C1NCCn2c(-c3cccc(CO)c3)nc3cccc1c32`: the EF200 in the assay on A549 [8] amounted to 1.2.

As to `CN(C)Cc1ccc(-c2nc3cccc4c3n2CCNC4=O)cc1`, the Formation in the assay on A549 [10] is given as 38%; with A549 [11], 13%; with A549 [17] it was 5.5%; with A549 [20] it was 20%; with A549 [24] it was 85%. In the assay with LoVo [1], this molecule registered a 50% growth inhibitory concentration (GI50) of 11.2 µM. The Remaining was found to be 85% in the assay with A549 [12]; 88% with A549 [13]; 65% in the assay on A549 [14]; 99% in the assay with A549 [18]; 75% with A549 [23]. The PF50 with LoVo [15] is on record as 1.7; in the assay on LoVo [2] it was 5.4; with A549 [16], 1.9; with A549 [3], 2.2; in the assay with A549 [19], 1.6; in the assay on A549 [21], 2.3. The PF50 in the assay on A549 [22] came out at 2.1; with A549 [4], 2.
